Source: PubChem BioAssay (Broad Institute)
Vif inh: HIV Vif self-association inhibitors, primary screen, imaging, HEK293T, single point. HEK293T cells, Vif self-association by quenched fluorescence, 24 h. inhibition, % at 7.49 µM. 340,000 tested, 0.35% active; in the data active means inhibition above about 50%, passing the limit was not always enough
Ecoli rRNA inh: reduced GFP signal of wild-type E. coli, primary screen, bacterial rRNA inhibitor project, GFP/RFP fluorescence, OD600, single point; E. coli WT GFP vs humanized-ribosome RFP mutants, 24 h; active compounds read low; DMSO median 0, no signal -100; GFP signal change (wild-type ribosome), % (no concentration beside the values); 350,000 tested, 1.6% active; AID 720706, 2013;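 active means significant combined selectivity score with lowered wild-type GFP, culture density cut under 30%, mutant RFP and density less affected; inactive means any of these conditions unmet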
PGC1a acetyl inh: inhibitors of PGC1a acetylation signal, primary screen, cell-based, U2OS, AlphaScreen, inhibitor mode | 350,000 tested, 0.17% active | AlphaScreen anti-acetyl-lysine; with virally co-expressed GCN5 acetyltransferase | inhibition, % at 15.6 µM | AID 651687, 2012;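 active means every replicate shows inhibition of at least 40%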;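 further: 0% = neutral control wells and 100% = positive control wells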
PglD inh: C. jejuni PglD acetyltransferase inhibitors, primary screen, biochemical, DTNB colorimetric, single point | UDP-N-acetylbacillosamine N-acetyltransferase PglD (Campylobacter jejuni) | purified PglD enzyme, DTNB colorimetric CoA detection | inhibition, % at 12.5 µM | 360,000 tested, 0.098% active; in the data active means inhibition above about 16%, passing the limit was not always enough
FGF22 binding: binders of human FGF22 protein, primary screen, FGF22 synaptogenesis inhibitor project, biophysical, thermal shift, single point. AID 651658, 2012. recombinant FGF22 thermal shift, SYPRO orange fluorescence; percent of sucrose octasulfate shift, DMSO zero. 340,000 tested, 1.5% active. activity (Tm shift, normalised), % at 9.99 µM;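 active means mean Tm shift, scaled 0 neutral to 100 positive control, at about 1.3% or above, every replicate too, limit read from the data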
Target sequence (Q9HCT0 whole entry, looked up): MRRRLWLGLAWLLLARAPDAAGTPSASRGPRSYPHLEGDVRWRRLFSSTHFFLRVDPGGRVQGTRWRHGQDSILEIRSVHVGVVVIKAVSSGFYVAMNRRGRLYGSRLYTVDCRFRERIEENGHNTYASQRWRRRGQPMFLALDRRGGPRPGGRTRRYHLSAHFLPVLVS
Cneo AK release: Cryptococcus neoformans cell lysis inducers, primary screen, AK release luminescence, single concentration. AID 651654, 2012. lysis activity, % at 15 µM. 360,000 tested, 0.2% active. C. neoformans lysis, adenylate kinase release luminescence, 4 h; normalised: neutral wells 0, clomiphene wells 100;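 active means mean lysis activity across replicates of at least 80%, whatever share of replicates individually reach that level; inactive means mean lysis activity below 80%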
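read-out = cell lysis signal | test system = log-phase Cryptococcus neoformans yeast cells | input = cells at 5 × 10^6 per mL | medium = fresh YPD growth medium | signal = luminescent adenylate kinase detection reagent | timing = 4 h at 37 °C static, read 1 h later | dosing = single dose | controls = Clomiphene as positive lysis control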
The depositor's hits bear a star; . = no result shown. Sampled rows, rich in hits. Any-hit rate of the full collection: about 2.9%.

SMILES	Vif inh	Ecoli rRNA inh	PGC1a acetyl inh	PglD inh	FGF22 binding	Cneo AK release
Cc1onc(-c2c(Cl)cccc2Cl)c1-c1nc2cc(Cl)ccc2c(=O)o1	-3.5	-33.8*	4.6	4.9	0.0	-1.9
CC1(C)CC(NC(=S)NC2CC2)CC(C)(C)N1	-12.8	8.1	13.9	.	43.4*	.
O=C(NC[C@H]1N[C@H](CO)[C@@H]1c1ccc(-c2cncnc2)cc1)C1CCCC1	.	-0.6	.	.	.	.
COc1ccc(-c2[nH]ncc2-c2ccc3c(c2)OCCO3)c(O)c1	.	.	53.1*	.	.	.
COC(=O)Cc1csc(NC(=O)CSc2nnc3ccccn23)n1	-3.5	.	.	.	44.1*	.
C[C@@H]1CN([C@H](C)CO)C(=O)c2ccccc2-c2ccccc2CO[C@@H]1CN(C)S(=O)(=O)Cc1ccccc1	.	-0.2	.	.	.	.
O=C(C[C@@H]1C[C@@H]2c3cc(NC(=O)NC4CCCC4)ccc3O[C@@H]2[C@H](CO)O1)NCc1ccc2c(c1)OCO2	.	-0.4	-4.8	-0.6	0.5	1.9
CCOC(=O)c1cccc(S(=O)(=O)N(CCO)Cc2cc3cc(OC)c(OC)cc3[nH]c2=O)c1	3.4	.	8.8	-3.3	.	0.1
O=C(COc1ccc(Cl)cc1)Nc1nnc(-c2ccco2)o1	-8.2	-34.9*	2.7	.	0.3	.
CCC(=O)N1CC2(CN(Cc3nccs3)C2)c2c(n(C)c3cc(OC)ccc23)[C@@H]1CO	.	1.4	.	.	.	.
O=C(O)CSc1nnc(-c2ccncc2)n1-c1ccc(Cl)cc1	-2.8	.	.	.	.	.
COc1ccc(-c2csc(NC(=O)c3ccc(OCC(=O)N4CCOCC4)c(OC)c3)n2)cc1OC	-22.3	-34.0	.	.	44.0*	.
Cc1ccc(C(=O)c2coc3ccc(O)c(Cl)c23)cc1	-8.0	.	1.7	-185.7	.	0.7
C[C@H]1CN([C@@H](C)CO)C(=O)c2cc(NS(=O)(=O)c3ccc(Cl)cc3)ccc2O[C@@H]1CN(C)Cc1ccc(C(F)(F)F)cc1	.	-0.5	-2.3	.	.	.
COc1ccc(-c2cnc3c(NC(C)=O)cc(-c4cc(F)ccc4OC)cn23)cc1OC	.	1.4	0.1	0.5	0.1	-0.4
COc1ccc(CNC(=O)C2CC(O)CN2C(=O)Nc2ccccc2)cc1 (stereo not given)	0.8	3.3	6.9	0.7	0.2	3.6
COc1ccc(C2=Nc3ccccc3NC(=O)C2N(C(=O)c2cnc(C)cn2)c2ccc(N3CCOCC3)cc2)cc1 (stereo not given)	13.6	7.9	11.4	4.4	-0.5	0.1
CC(C)c1cn(CC[C@@H]2CC[C@H](NS(=O)(=O)c3ccccc3)[C@H](CO)O2)nn1	.	1.4	2.1	2.0	-0.1	-2.2
O=C(NC1CCCCC1)C(c1ccc2ncccc2c1)N(Cc1ccc(F)cc1)C(=O)c1ccc2c(c1)OCCO2 (stereo not given)	-2.3	-8.5	-8.8	-2.9	-0.1	1.8
CC(=O)N(C)C[C@@H]1Oc2cc(-c3cccc(C#N)c3)ccc2S(=O)(=O)N([C@H](C)CO)C[C@@H]1C	.	-5.8	6.5	1.4	-0.3	2.8
Cc1cc(C)n2cc(CSc3ccc(Cl)cc3)nc2n1	11.4	-24.9*	.	2.1	0.0	-0.1
C=CCn1c(SCC(=O)NC23CC4CC(CC(C4)C2)C3)nc2cc(C(=O)O)ccc2c1=O	-0.8	-22.7*	-15.6	.	0.3	.
Cc1noc(N)c1C1(O)C(=O)N(C(C)C)c2ccccc21 (stereo not given)	46.8	9.4	-0.3	1.5	43.1*	2.1
Cc1cc(C)n2nc(C(=O)OCC(=O)c3c[nH]c4ccccc34)nc2n1	-9.4	2.0	.	.	43.8*	.
COc1ccc(Cc2c(-c3ccc(OC)c(OC)c3)nc3ccc(C)cn23)c(C)c1	.	-32.5*	1.3	-1.9	-0.1	3.5
SMILES	Vif inh	Ecoli rRNA inh	PGC1a acetyl inh	PglD inh	FGF22 binding	Cneo AK release
O=C(O)c1ccn2c(C(=O)c3ccccc3)c(-c3ccccc3)cc2c1	2.0	-25.8*	6.5	-4.4	0.0	4.1
C=CC(=O)N1C/C(=C/c2ccc(F)cc2)C(=O)/C(=C\c2ccc(F)cc2)C1	143.2*	-54.0	82.7*	.	0.2	.
COc1ccc(CNC(=O)c2ccc[nH]2)cc1	59.6*	-5.7	.	-1.8	0.1	-1.3
CCNC(=O)C[C@@H]1CC[C@@H]2[C@@H](COc3ccc(NC(=O)C4CCOCC4)cc3C(=O)N2C)O1	.	1.3	-2.4	-3.5	-0.1	40.9
Cc1cccc(OCC(=O)Nc2ccc(C(=O)NCC(C)C)cc2)c1	-2.2	.	-8.8	-0.3	44.1*	-3.1
COc1cccc(C(=O)Nc2ccc3c(c2)C(=O)N(C)C[C@H](OC)[C@H](C)CN(CCc2ccccc2)[C@H](C)CO3)c1	.	-0.3	2.8	-1.8	0.1	-0.2
Nc1c(Br)cc(Br)c2c1C(=O)c1c(cccc1S(=O)(=O)O)C2=O	7.3	-13.3	7.3	3.2	43.5*	-0.1
O=C(Cc1ccccc1)N1CCCC(c2nc(-c3ccc(S(=O)(=O)N4CCCC4)cc3)no2)C1 (stereo not given)	-35.5	-25.5*	2.4	-4.2	0.4	-1.8
COc1ccc(C2CC(c3ccncc3)=NN2c2ccc(S(N)(=O)=O)cc2)cc1 (stereo not given)	93.0*	-9.8	-2.2	-12.4	.	-0.7
C=CCN(C(=O)c1csnn1)C(C(=O)NC1CCCC1)c1c(F)cccc1Cl (stereo not given)	-3.8	-20.9*	8.9	1.5	-0.2	2.3
COc1cc(C)ccc1OCCOCCOc1cccc2ccc(C)nc12	-1.5	-31.8*	-0.3	2.8	0.1	5.8
COc1ccc(S(=O)(=O)CCC(=O)N2CCN(c3ccccc3F)CC2)cc1	-0.9	0.8	.	.	44.1*	.
COc1ccc(S(=O)(=O)N(C)C[C@H]2Oc3ccc(NS(=O)(=O)c4ccc(F)cc4)cc3C(=O)N([C@@H](C)CO)C[C@@H]2C)cc1	.	-2.2	16.8	-1.6	0.1	-2.2
CCN(CC(=O)Nc1c(F)cccc1F)C(=O)CCCOc1ccc(OC)cc1	11.5	3.1	-1.3	-2.7	-0.4	4.4
CCOC(=O)Cc1csc(NC(=O)CSc2nnc(C)n2C)n1	.	.	-11.3	0.3	.	-1.4
